According to ChEMBL document CHEMBL1153485, “Synthesis and biological evaluation of novel 1-(4-methoxyphenethyl)-1H-benzimidazole-5-carboxylic acid derivatives and their precursors as antileukemic agents” (Bioorg Med Chem Lett, 2009):
Activity calls are given as the source filed them. The rule behind the calls is not given here.

Key:
Type in all cases: functional, cell-based
K562 [1] = test: Cytotoxicity against human K562 cells
Procedure, shortened: (§1)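 K562 and CEM cells; IC50 values calculated from both trypan blue counting and MTT assays.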

CCRF-CEM [2] = test: Cytotoxicity against human CEM cells; procedure, shortened: as §1
K562 [3] = test: Cytotoxicity against human K562 cells at 100 uM within 48 hrs by trypan blue exclusion assay
Procedure, shortened: (§2)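 Leukemic cells treated with derivatives dissolved in DMSO at […]; DMSO-only cells at the amount used for the top concentration served as vehicle control. Viable cells counted by trypan blue at 24 h intervals until stationary phase.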

CCRF-CEM [4] = test: Cytotoxicity against human CEM cells at 100 uM within 48 hrs by trypan blue exclusion assay; procedure, shortened: as §2
K562 [5] = test: Cytotoxicity against human K562 cells at 250 uM within 48 hrs by trypan blue exclusion assay; procedure, shortened: as §2
CCRF-CEM [6] = test: Cytotoxicity against human CEM cells at 250 uM within 48 hrs by trypan blue exclusion assay; procedure, shortened: as §2
K562 [7] = test: Induction of cell cycle arrest at M phase in human K562 cells assessed as reduction in phosphorylated histone H3 level at 5 uM after 24 hrs by Western blot analysis
K562 [8] = test: Induction of cell cycle arrest at M phase in human K562 cells assessed as reduction in phosphorylated histone H3 level at 10 uM after 24 hrs by Western blot analysis
K562 [9] = test: Induction of cell cycle arrest in human K562 cells assessed as reduction in PCNA level at 5 to 10 uM after 24 hrs by Western blot analysis
K562 [10] = test: Induction of cell cycle arrest at G2/M phase in human K562 cells assessed as down-regulation of cyclin B1 at 5 to 10 uM after 24 hrs by Western blot analysis
K562 [11] = test: Induction of cell cycle arrest at S phase in human K562 cells assessed as down-regulation of CDK2 at 10 uM after 24 hrs by Western blot analysis
K562 [12] = test: Induction of p21 activation in human K562 cells at 5 to 10 uM after 24 hrs by Western blot analysis
K562 [13] = test: Induction of apoptosis in human K562 cells assessed as DNA strand breakage at 10 uM after 72 hrs using ethidium bromide staining by agarose gel electrophoresis
K562 [14] = test: Induction of apoptosis in human K562 cells assessed as upregulation of BAD protein at 30 uM by SDS-PAGE; details: TDE = time-dependent effect
Procedure, shortened: (§3)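 K562 cells treated with […] compound for 12 and 24 h; DMSO-treated cells grown 24 h as vehicle control. Lysates separated by SDS-PAGE, transferred to PVDF, probed with specific primary and secondary antibodies for BAD, BCL2 and PARP.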

K562 [15] = test: Induction of apoptosis in human K562 cells assessed as down-regulation of BCL2 protein at 30 uM after 12 hrs by SDS-PAGE; procedure, shortened: as §3
K562 [16] = test: Induction of apoptosis in human K562 cells assessed as PARP cleavage at 30 uM after 12 hrs by SDS-PAGE; procedure, shortened: as §3
K562 [17] = test: Cell cycle arrest in human K562 cells assessed as accumulation at S phase at 1 to 10 uM after 8 to 48 hrs by FACS analysis
Procedure, shortened: (§4)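 K562 cells treated with […] compound, analysed by FACS for cell cycle distribution; DMSO-treated cells as vehicle control.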

K562 [18] = test: Cell cycle arrest in human K562 cells assessed as accumulation at G2/M phase at 1 to 10 uM after 8 to 48 hrs by FACS analysis; procedure, shortened: as §4
K562 [19] = test: Induction of apoptosis in human K562 cells assessed as DNA strand breakage at 100 uM after 72 hrs using ethidium bromide staining by agarose gel electrophoresis

**Q.** With `COc1ccc(CCn2c(-c3cccc(Br)c3)nc3cc(C(=O)O)ccc32)cc1` as the molecule, how does the IC50 (K562 [1]) read?
**A.** Its IC50 is 124 µM.

**Q.** And the IC50 (CCRF-CEM [2])?
**A.** Its IC50 is 120 µM.

**Q.** What about the Activity (K562 [3]) of the same molecule?
**A.** Its Activity is “Active”.

**Q.** And the Activity (CCRF-CEM [4])?
**A.** The Activity was “Active”.

**Q.** What about the Activity (K562 [5]) of the same molecule?
**A.** Its Activity is “Active”.

**Q.** And the Activity (CCRF-CEM [6])?
**A.** The Activity was “Active”.

**Q.** How did the IC50 (K562 [1]) turn out when `COc1ccc(CCn2c(-c3ccc(F)c([N+](=O)[O-])c3)nc3cc(C(=O)O)ccc32)cc1` was run?
**A.** The IC50 was 135 µM.

**Q.** And the IC50 (CCRF-CEM [2])?
**A.** The IC50 was 132 µM.

**Q.** `COC(=O)c1ccc2c(c1)nc(-c1ccc(N)cc1)n2CCc1ccc(OC)cc1` was tested. Which IC50 (K562 [1]) did it give?
**A.** Its IC50 is 180 µM.

**Q.** And the IC50 (CCRF-CEM [2])?
**A.** Its IC50 is 175 µM.

**Q.** How did the IC50 (K562 [1]) turn out when `COc1ccc(CCn2c(-c3ccc(Cl)cc3Cl)nc3cc(C(=O)O)ccc32)cc1` was run?
**A.** Its IC50 is 110 µM.

**Q.** And the IC50 (CCRF-CEM [2])?
**A.** Its IC50 is 102 µM.

**Q.** And the Activity (K562 [3])?
**A.** The Activity was “Active”.

**Q.** And the Activity (CCRF-CEM [4])?
**A.** Its Activity is “Active”.

**Q.** And the Activity (K562 [5])?
**A.** Its Activity is “Active”.

**Q.** What about the Activity (CCRF-CEM [6]) of the same molecule?
**A.** The Activity was “Active”.

**Q.** Which results are given for `COC(=O)c1ccc2c(c1)nc(-c1ccc(C(C)(C)C)cc1)n2CCc1ccc(OC)cc1`?
**A.** IC50 (K562 [1]): 70 µM; IC50 (CCRF-CEM [2]): 68 µM; Activity (K562 [3]): Active; Activity (CCRF-CEM [4]): Active; Activity (K562 [5]): Active; Activity (CCRF-CEM [6]): Active

**Q.** What does the source list for `COC(=O)c1ccc2c(c1)nc(-c1ccc(F)c([N+](=O)[O-])c1)n2CCc1ccc(OC)cc1`?
**A.** Activity (K562 [7]): Active; Activity (K562 [8]): Active; Activity (K562 [9]): Active; Activity (K562 [10]): Active; Activity (K562 [11]): Active; Activity (K562 [12]): Active; Activity (K562 [13]): Active; Activity (K562 [14]): tde; Activity (K562 [15]): Active; Activity (K562 [16]): Active; IC50 (K562 [1]): 3 µM; IC50 (CCRF-CEM [2]): 4 µM; Activity (K562 [3]): Active; Activity (CCRF-CEM [4]): Active; Activity (K562 [5]): Active; Activity (CCRF-CEM [6]): Active; Activity (K562 [17]): Active; Activity (K562 [18]): Active

**Q.** Which results are given for `COC(=O)c1ccc2c(c1)nc(-c1cccc(Br)c1)n2CCc1ccc(OC)cc1`?
**A.** IC50 (K562 [1]): > 250 µM; IC50 (CCRF-CEM [2]): > 250 µM

**Q.** Which results are given for `COC(=O)c1ccc2c(c1)nc(-c1cccc(OC)c1)n2CCc1ccc(OC)cc1`?
**A.** IC50 (K562 [1]): 136 µM; IC50 (CCRF-CEM [2]): 138 µM; Activity (K562 [3]): Active; Activity (CCRF-CEM [4]): Active; Activity (K562 [5]): Active; Activity (CCRF-CEM [6]): Active

**Q.** For `COc1ccc(CCn2c(-c3ccc(N)cc3)nc3cc(C(=O)O)ccc32)cc1`, which IC50 (K562 [1]) is on record?
**A.** Its IC50 is > 250 µM.

**Q.** What about the IC50 (CCRF-CEM [2]) of the same molecule?
**A.** The IC50 was > 250 µM.

**Q.** What does the source list for `COC(=O)c1ccc2c(c1)nc(-c1ccc(F)c(N)c1)n2CCc1ccc(OC)cc1`?
**A.** IC50 (K562 [1]): 78 µM; IC50 (CCRF-CEM [2]): 75 µM

**Q.** For `COc1ccc(CCn2c(-c3c(F)cccc3F)nc3cc(C(=O)O)ccc32)cc1`, which IC50 (K562 [1]) is on record?
**A.** The IC50 was 80 µM.

**Q.** What about the IC50 (CCRF-CEM [2]) of the same molecule?
**A.** Its IC50 is 85 µM.

**Q.** Which IC50 (K562 [1]) does the source give for `COC(=O)c1ccc2c(c1)nc(-c1c(F)cccc1F)n2CCc1ccc(OC)cc1` here?
**A.** The IC50 was 84 µM.

**Q.** And the IC50 (CCRF-CEM [2])?
**A.** The IC50 was 85 µM.

**Q.** And the Activity (K562 [3])?
**A.** The Activity was “Active”.

**Q.** And the Activity (CCRF-CEM [4])?
**A.** The Activity was “Active”.

**Q.** And the Activity (K562 [5])?
**A.** Its Activity is “Active”.

**Q.** What about the Activity (CCRF-CEM [6]) of the same molecule?
**A.** The Activity was “Active”.

**Q.** What does the source list for `COC(=O)c1ccc2c(c1)nc(-c1ccccc1)n2CCc1ccc(OC)cc1`?
**A.** IC50 (K562 [1]): 64 µM; IC50 (CCRF-CEM [2]): 65 µM; Activity (K562 [3]): Active; Activity (CCRF-CEM [4]): Active; Activity (K562 [5]): Active; Activity (CCRF-CEM [6]): Active

**Q.** For `COc1ccc(CCn2c(-c3ccccc3)nc3cc(C(=O)O)ccc32)cc1`, which IC50 (K562 [1]) is on record?
**A.** Its IC50 is > 250 µM.

**Q.** And the IC50 (CCRF-CEM [2])?
**A.** The IC50 was > 250 µM.

**Q.** Which results are given for `COc1ccc(CCn2c(-c3ccc([N+](=O)[O-])cc3)nc3cc(C(=O)O)ccc32)cc1`?
**A.** IC50 (K562 [1]): 250 µM; IC50 (CCRF-CEM [2]): 245 µM

**Q.** Which results are given for `COC(=O)c1ccc2c(c1)nc(-c1ccc([N+](=O)[O-])cc1)n2CCc1ccc(OC)cc1`?
**A.** IC50 (K562 [1]): 120 µM; IC50 (CCRF-CEM [2]): 122 µM

**Q.** What does the source list for `COC(=O)c1ccc2c(c1)nc(-c1ccccc1F)n2CCc1ccc(OC)cc1`?
**A.** Activity (K562 [19]): Active; IC50 (K562 [1]): 56 µM; IC50 (CCRF-CEM [2]): 55 µM; Activity (K562 [3]): Active; Activity (CCRF-CEM [4]): Active; Activity (K562 [5]): Active; Activity (CCRF-CEM [6]): Active

**Q.** Which results are given for `COc1ccc(CCn2c(-c3cccc(OC)c3)nc3cc(C(=O)O)ccc32)cc1`?
**A.** IC50 (K562 [1]): 200 µM; IC50 (CCRF-CEM [2]): 195 µM

**Q.** How did the IC50 (K562 [1]) turn out when `COC(=O)c1ccc2c(c1)nc(-c1ccc(Cl)cc1Cl)n2CCc1ccc(OC)cc1` was run?
**A.** The IC50 was > 250 µM.

**Q.** And the IC50 (CCRF-CEM [2])?
**A.** Its IC50 is > 250 µM.

**Q.** For `COc1ccc(CCn2c(-c3ccc(F)c(N)c3)nc3cc(C(=O)O)ccc32)cc1`, which IC50 (K562 [1]) is on record?
**A.** The IC50 was 180 µM.

**Q.** What about the IC50 (CCRF-CEM [2]) of the same molecule?
**A.** The IC50 was 182 µM.

**Q.** What does the source list for `COc1ccc(CCn2c(-c3ccccc3F)nc3cc(C(=O)O)ccc32)cc1`?
**A.** IC50 (K562 [1]): 240 µM; IC50 (CCRF-CEM [2]): 244 µM

**Q.** Which results are given for `COc1ccc(CCn2c(-c3ccc(C(C)(C)C)cc3)nc3cc(C(=O)O)ccc32)cc1`?
**A.** Activity (K562 [19]): Active; IC50 (K562 [1]): 40 µM; IC50 (CCRF-CEM [2]): 42 µM
